What all share (format): functional
The species entered for assay [1] is Rattus norvegicus. Briefly: Antiovulatory activity was expressed as the percentage of 12 rats blocked at a dose 0.5 ug. To be noted: in the assay text read “14 rats” for “12 rats”. The procedure, abridged:
(§1)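 Sprague-Dawley rats given peptide by subcutaneous injection at noon on the day of proestrus, in 40% propane-1,2-diol–0.9% saline vehicle. Oviducts examined for ova the following day.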

For assay [2], the species on record is Rattus norvegicus. Briefly: Antiovulatory activity was expressed as the percentage of 9 rats blocked at a dose 7.5 ug. The procedure, abridged:
as §1

The species named for assay [3] is Rattus norvegicus. Briefly: Antiovulatory activity was expressed as the percentage of 8 rats blocked at a dose 3 ug. The method in brief:
as §1

Assay [4] is filed under the species Rattus norvegicus. The assay is described as follows: Antiovulatory activity was expressed as the percentage of 11 rats blocked at a dose 1 ug. The method in brief:
as §1

The species entered for assay [5] is Rattus norvegicus. The assay is described as follows: Antiovulatory activity was expressed as the percentage of 11 rats blocked at a dose 0.5 ug. The method in brief:
as §1

For assay [6], the species on record is Rattus norvegicus. The assay is described as follows: Antiovulatory activity was expressed as the percentage of 9 rats blocked at a dose 1 ug. The procedure, abridged:
as §1

The species entered for assay [7] is Rattus norvegicus. The assay is described as follows: Antiovulatory activity was expressed as the percentage of 9 rats blocked at a dose 0.5 ug. The method in brief:
as §1

The species entered for assay [8] is Rattus norvegicus. The assay is described as follows: Antiovulatory activity was expressed as the percentage of 13 rats blocked at a dose 1 ug. The method in brief: as §1
The species named for assay [9] is Rattus norvegicus. Briefly: Antiovulatory activity was expressed as the percentage of 10 rats blocked at a dose 1.5 ug. The procedure, abridged: as §1
The species named for assay [10] is Rattus norvegicus. Briefly: Antiovulatory activity was expressed as the percentage of 9 rats blocked at a dose 3 ug. The method in brief:
as §1

Residues, ends and D or L forms follow the SMILES beside them.

Turning to `CC(=O)N[C@H](Cc1ccc2ccccc2c1)C(=O)N[C@H](Cc1ccc(Cl)cc1)C(=O)N[C@H](Cc1ccc(O)cc1)C(=O)N[C@@H](CO)C(=O)N[C@@H](Cc1ccc(O)cc1)C(=O)N[C@H](CCCN=C(N)N)C(=O)N[C@@H](Cc1ccccc1)C(=O)N[C@@H](CCCN=C(N)N)C(=O)N1CCC[C@H]1C(=O)N[C@H](C)C(N)=O`, the Antiovulatory activity in the assay listed under Rattus norvegicus [1] was 86%. As for `CC(=O)N[C@H](Cc1ccc2ccccc2c1)C(=O)N[C@H](Cc1ccc2ccccc2c1)C(=O)N[C@H](Cc1ccc(O)cc1)C(=O)N[C@@H](CO)C(=O)N[C@@H](Cc1ccc(O)cc1)C(=O)N[C@H](CCCN=C(N)N)C(=O)N[C@@H](Cc1ccccc1)C(=O)N[C@@H](CCCN=C(N)N)C(=O)N1CCC[C@H]1C(=O)N[C@H](C)C(N)=O`, the Antiovulatory activity in the assay listed under Rattus norvegicus [2] came to 100%; in the assay filed under Rattus norvegicus [3] it was 38%; in the assay listed under Rattus norvegicus [4], 9%.

Consider `CC(=O)N[C@H](Cc1ccc2ccccc2c1)C(=O)N[C@H](Cc1ccc(Cl)cc1)C(=O)N[C@H](Cc1c[nH]c2ccccc12)C(=O)N[C@@H](CO)C(=O)N[C@@H](Cc1ccc(O)cc1)C(=O)N[C@H](CCCN=C(N)N)C(=O)N[C@@H](Cc1ccccc1)C(=O)N[C@@H](CCCN=C(N)N)C(=O)N1CCC[C@H]1C(=O)N[C@H](C)C(N)=O` (HELM PEPTIDE1{[ac].[O=C([C@@H](Cc1ccc2ccccc2c1)N[*:1])[*:2]].[O=C([C@@H](Cc1ccc(Cl)cc1)N[*:1])[*:2]].[dW].S.Y.[dR].F.R.P.[dA].[am]}$$$$V2.0), for which, in the assay filed under Rattus norvegicus [5], the Antiovulatory activity was found to be 64%. For `CC(=O)N[C@H](Cc1ccc2ccccc2c1)C(=O)N[C@H](Cc1ccccc1)C(=O)N[C@H](Cc1ccccc1)C(=O)N[C@@H](CO)C(=O)N[C@@H](Cc1ccc(O)cc1)C(=O)N[C@H](CCCN=C(N)N)C(=O)N[C@@H](Cc1ccccc1)C(=O)N[C@@H](CCCN=C(N)N)C(=O)N1CCC[C@H]1C(=O)N[C@H](C)C(N)=O` (HELM PEPTIDE1{[ac].[O=C([C@@H](Cc1ccc2ccccc2c1)N[*:1])[*:2]].[dF].[dF].S.Y.[dR].F.R.P.[dA].[am]}$$$$V2.0), the Antiovulatory activity in the assay filed under Rattus norvegicus [6] worked out at 100%; in the assay filed under Rattus norvegicus [7], 56%. `CC(=O)N[C@H](Cc1ccc2ccccc2c1)C(=O)N[C@H](Cc1ccc(Cl)cc1)C(=O)N[C@H](Cc1c[nH]c2ccccc12)C(=O)N[C@@H](CO)C(=O)N[C@@H](Cc1ccc(O)cc1)C(=O)N[C@H](CCCN=C(N)N)C(=O)N[C@@H](CC(C)C)C(=O)N[C@@H](CCCN=C(N)N)C(=O)N1CCC[C@H]1C(=O)N[C@H](C)C(N)=O` (HELM PEPTIDE1{[ac].[O=C([C@@H](Cc1ccc2ccccc2c1)N[*:1])[*:2]].[O=C([C@@H](Cc1ccc(Cl)cc1)N[*:1])[*:2]].[dW].S.Y.[dR].L.R.P.[dA].[am]}$$$$V2.0): the Antiovulatory activity in the assay filed under Rattus norvegicus [8] is 77%. Turning to `CC(=O)N[C@H](Cc1ccc(Cl)cc1)C(=O)N[C@H](Cc1ccc(Cl)cc1)C(=O)N[C@H](Cc1c[nH]c2ccccc12)C(=O)N[C@@H](CO)C(=O)N[C@@H](Cc1ccc(O)cc1)C(=O)N[C@H](CCCN=C(N)N)C(=O)N[C@@H](CC(C)C)C(=O)N[C@@H](CCCN=C(N)N)C(=O)N1CCC[C@H]1C(=O)N[C@H](C)C(N)=O` (HELM PEPTIDE1{[ac].[O=C([C@@H](Cc1ccc(Cl)cc1)N[*:1])[*:2]].[O=C([C@@H](Cc1ccc(Cl)cc1)N[*:1])[*:2]].[dW].S.Y.[dR].L.R.P.[dA].[am]}$$$$V2.0), the Antiovulatory activity in the assay listed under Rattus norvegicus [9] came to 10%; in the assay listed under Rattus norvegicus [10] it was 67%.

These data come from ChEMBL document CHEMBL1123924, “Structure-activity studies of antagonists of luteinizing hormone-releasing hormone with emphasis on the amino-terminal region” (1987).
